Measurements gathered from unrelated publications.
Lines come from different studies, so protocols differ.
Method: competition with immobilised ligand
JAK2 JH1: Tyrosine-protein kinase JAK2, JH1 (JAK2, Homo sapiens, UniProt O60674)
JAK2: Tyrosine-protein kinase JAK2 (JAK2, Homo sapiens, UniProt O60674)

SMILES | target | test | setting | remaining binding [%]
N[C@@H]1CCN(c2nccc(-c3cnn4ncccc34)n2)C1 | JAK2 JH1 | cell-free assay | 1 µM | 100
CS(=O)(=O)N1CCCC(NC(=O)[C@H](CCC2CCCCC2)NC(=O)c2ccc(CNC(=O)c3cnc4ccccn34)cc2)C1 (stereo partly shown) | JAK2 JH1 | cell-free assay | 0.1 µM | 100
C[C@@H]1CN(c2ccc3ncc(-c4ccc5[nH]nc(C6CC6)c5c4)n3n2)C[C@H](C)O1 | JAK2 | binding | 0.5 µM | 87
Cn1nc(C(F)(F)F)cc1-c1cnc(N2CCc3cc(S(=O)(=O)Nc4c(F)cc(Cl)cc4F)cc(N4CCCC4=O)c32)nc1 | JAK2 JH1 | cell-free assay | 1 µM | 82
O=C(NCCCN1CCOCC1)c1ccc(Nc2nccc(-c3cc4ccccc4s3)n2)cc1 | JAK2 JH1 | binding | 1 µM | 0.4
CN(C)c1nccc(-c2cnn3ncccc23)n1 | JAK2 JH1 | cell-free assay | 1 µM | 49
C[C@H](c1cccc(C#N)c1)n1cc(Cl)cc(C(N)=O)c1=N | JAK2 JH1 | cell-free assay | 1 µM | 100
CNC(=O)[C@@H]1CC[C@@H](n2c(-c3ccc4cnccc4c3)nc3ccc(C(=O)NCc4cccc(C(N)=O)c4)cc32)C1 | JAK2 JH1 | binding | 1 µM | 100
COc1ccc2cc(OCC3(C(=O)O)CN(C(=O)c4ccc(F)cc4)C3)ccc2c1 | JAK2 JH1 | cell-free assay | 1 µM | 89
CN(CCCC(F)(F)F)c1nccc(-c2cnn3ncccc23)n1 | JAK2 JH1 | cell-free assay | 1 µM | 94
O=C(NCCCN1CCOCC1)c1ccc(Nc2ncc(Cl)c(-c3ccc(Cl)s3)n2)cc1 | JAK2 JH1 | binding | 1 µM | 2.9
O=C(Nc1c[nH]nc1C(=O)NC1CCNCC1)c1cc(F)cc(F)c1 | JAK2 JH1 | binding | 1 µM | 100
COc1cnc(Nc2cccc(S(N)(=O)=O)c2)nc1N1CCN(c2ccccc2)CC1 | JAK2 JH1 | binding | 1 µM | 14
Nc1ncc2c(n1)-c1c([nH]c3ccc(C#CC4CC4)cc13)CCCC2 | JAK2 JH1 | binding | 1 µM | 80
N#Cc1ccccc1CSc1nnc2c(n1)[nH]c1ccccc12 | JAK2 JH1 | binding | 10 µM | 100
CC(C)(C)c1ccc(-c2nc(CBr)nn2-c2cccc(O)c2)cc1 | JAK2 | cell-free assay | 10 µM | 67
O=C(c1ccc(Nc2ncc(Cl)c(-c3ccc(Cl)s3)n2)cc1)N1CCC(N2CCCC2)CC1 | JAK2 JH1 | binding | 1 µM | 1.3
CN(C)C(=O)Cn1cc(-c2nc([C@@](C)(c3ccc(-c4cnc(N)nc4)cc3)C3CC3)no2)cn1 | JAK2 JH1 | cell-free assay | 1 µM | 73
CCN1CCN(Cc2ccc(C(=O)Nc3ccc(C)c(Oc4ccc5c(c4)CC(=O)N5)c3)cc2C(F)(F)F)CC1 | JAK2 JH1 | binding | 1 µM | 91
